Drawing on PubChem BioAssay AID686919 (Broad Institute, 2013), this text covers remaining cruzain activity (% of DMSO control) for 5 compounds.

Active and inactive are the calls of the source.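 Rule for the calls: active = remaining cruzain activity at or below half of the DMSO control at 10 µM, implied only; inactive = remaining activity above half of control.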

The subject of this test is cruzain (cruzipain) [Trypanosoma cruzi]. The test is described as follows: cruzain protease inhibitors, dose response, mechanism study for T. cruzi phenotypic hit project, biochemical, dry powder, percent inhibition (AID 686919). The conditions noted are these: recombinant cruzain, Z-Phe-Arg-AMC fluorescence rate; at 10 µM (top of the series). A digest of the protocol:
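Medium – pH 5.5 acetate buffer with DTT and Triton X-100 · Test system – recombinant cruzain · Read-out basis – AMC release rate normalized to DMSO control wells · Also added – Z-Phe-Arg-AMC, 10 µM · Signal – AMC fluorescence rate, 355/460 nm · Benchmarks – DMSO vehicle control · Times – 5 min preincubation at room temperature, 3 min kinetic read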
`CN(C)C(=O)c1cccc(-c2ccc([C@H]3[C@H](CO)N4CCCCN(C(=O)C5CCC5)C[C@@H]34)cc2)c1`: the remaining cruzain activity (% of DMSO control) was 106% (inactive).

Take `CN(C)C(=O)c1cccc(-c2ccc([C@H]3[C@H](CO)N4CCCCN(C(=O)C5CC5)C[C@@H]34)cc2)c1`: the remaining cruzain activity (% of DMSO control) is 104% (inactive). In the case of `CN(C)C(=O)c1cccc(-c2ccc([C@H]3[C@H](CO)N4CCCCN(C(=O)CC5CC5)C[C@@H]34)cc2)c1` it was 83.3% (inactive); in that of `O=C(C1CCC1)N1CCCCN2[C@@H](CO)[C@H](c3ccc(Br)cc3)[C@@H]2C1`, 133% (inactive); in that of `CN(C)C(=O)c1cccc(-c2ccc([C@H]3[C@H](CO)N4CCCCN(C(=O)C5CCCCC5)C[C@@H]34)cc2)c1`, 72.3% (inactive).
